The source of these data is ChEMBL document CHEMBL1806469, “Design, synthesis, and antiproliferative activity of new 1H-pyrrolo[3,2-c]pyridine derivatives against melanoma cell lines” (Eur J Med Chem, 2011).

One assay deals with A-375. As to the kind of experiment: Antiproliferation activity against human A375P cells after 48 hrs by MTT assay in presence of fetal bovine serum. Type of assay: functional, cell-based. The settings on record: A-375, 48 h. Put shortly:
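A375P cells kept in DMEM with 10% FBS and 1% penicillin/streptomycin at 37 °C, 5% CO2. Plated at 5 × 10³ cells/well, left 24 h, then given 12 concentrations (3-fold serial dilution) for 48 h. Viability read by MTT reduction at 590 nm. IC50 from the dose-response curve; each compound tested in triplicate.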
(Formazan colour is commonly taken as a measure of viable cells.)

The test system of another assay is NIH3T3. As to the kind of experiment: Antiproliferation activity against mouse NIH/3T3 cells after 48 hrs by MTT assay in presence of bovine calf serum. The assay is classed as cell-based. The settings on record: NIH3T3, 48 h.
In the next assay the test system is LOX IMVI. As to the kind of experiment: Antiproliferation activity against human LOXIMVI cells after 48 hrs by SRB assay. The assay is classed as functional, cell-based. The procedure, abridged:
(§1)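 Run by the NCI. Cells grown in RPMI 1640 with 5% FBS and 2 mM glutamine, plated at 5000–40,000 cells/well by doubling time, and left 24 h at 37 °C, 5% CO2. Time-zero plates fixed with TCA. Drug (DMSO stock) given at five concentrations for 48 h. Cells fixed with cold TCA (final 10%), stained with 0.4% SRB, and read at 515 nm. IC50 taken as 50% reduction in net protein increase versus control.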
For orientation: In SRB staining, fixed cells bind dye roughly in proportion to their protein.

The next assay deals with SK-MEL-2. Kind of assay: Antiproliferation activity against human SK-MEL-2 cells after 48 hrs by SRB assay. The settings on record: SK-MEL-2, 48 h. The assay is classed as functional, cell-based. The procedure, abridged:
as §1

Another assay concerns UACC-257. As to the kind of experiment: Antiproliferation activity against human UACC257 cells after 48 hrs by SRB assay. Type of assay: functional, cell-based. The conditions noted are these: UACC-257, 48 h. Put shortly: as §1
The subject of another assay is MDA-MB-435. As to the kind of experiment: Antiproliferation activity against human MDA-MB-435 cells after 48 hrs by SRB assay. Type of assay: functional, cell-based. The conditions noted are these: MDA-MB-435, 48 h. Put shortly: as §1
A further assay has as its system M14. As to the kind of experiment: Antiproliferation activity against human M14 cells after 48 hrs by SRB assay. The assay is classed as functional, cell-based. The conditions noted are these: M14, 48 h. The procedure, abridged:
as §1

In a further assay the test system is UACC-62. As to the kind of experiment: Antiproliferation activity against human UACC62 cells after 48 hrs by SRB assay. The assay is classed as functional, cell-based. The conditions noted are these: UACC-62, 48 h. The procedure, abridged:
as §1

In a further assay the test system is SK-MEL-28. Kind of assay: Antiproliferation activity against human SK-MEL-28 cells after 48 hrs by SRB assay. The conditions noted are these: SK-MEL-28, 48 h. The assay is classed as functional, cell-based. The procedure, abridged: as §1
In another assay the test system is Malme-3M. Kind of assay: Antiproliferation activity against human MALME-3M cells after 48 hrs by SRB assay. The assay is classed as functional, cell-based. Put shortly: as §1
The next assay relates to SK-MEL-5. Kind of assay: Antiproliferation activity against human SK-MEL-5 cells after 48 hrs by SRB assay. Type of assay: functional, cell-based. The conditions noted are these: SK-MEL-5, 48 h. Put shortly:
as §1

Turning to `Cc1cc(NC(=O)c2ccc(N3CCOCC3)c(C(F)(F)F)c2)ccc1-n1ccc2c(NC(=O)c3ccccc3)nccc21`, the IC50 in the assay on A-375 is over 10000 nM.

Consider `O=C(Nc1ccc(-n2ccc3c(NC(=O)c4ccccc4)nccc32)cc1)Nc1cccc(Cl)c1Cl`, for which the IC50 with A-375 is over 10000 nM.

As to `O=C(Nc1ccc(-n2ccc3c(NC(=O)c4ccccc4)nccc32)cc1)Nc1ccc(Cl)c(Cl)c1`, the IC50 worked out at 200 nM with A-375 and 11.5 µM in the assay on NIH3T3.

As for `O=C(Nc1ccc(-n2ccc3c(NC(=O)c4ccccc4)nccc32)cc1)Nc1cccc(C(F)(F)F)c1`, the IC50 in the assay on A-375 was determined as 7000 nM.

As for `O=C(Nc1ccc(-n2ccc3c(NC(=O)c4ccccc4)nccc32)cc1)Nc1ccc(Cl)c(C(F)(F)F)c1`, the IC50 with A-375 worked out at 2400 nM.

For `O=C(Nc1ccc(-n2ccc3c(NC(=O)c4ccccc4)nccc32)cc1)Nc1cc(C(F)(F)F)cc(C(F)(F)F)c1`, the IC50 with A-375 stood at 1800 nM.

For the compound `Cc1cc(NC(=O)Nc2cccc(Cl)c2Cl)ccc1-n1ccc2c(NC(=O)c3ccccc3)nccc21`, in the assay with A-375, the IC50 was over 10000 nM.

As to `CCN1CCN(Cc2ccc(NC(=O)Nc3ccc(-n4ccc5c(NC(=O)c6ccccc6)nccc54)cc3)cc2C(F)(F)F)CC1`, the IC50 stood at 481 nM in the assay on LOX IMVI; 3620 nM in the assay on SK-MEL-2; 1590 nM in the assay on UACC-257; 894 nM with MDA-MB-435; 1220 nM in the assay with M14; 1270 nM with UACC-62. Moreover, the IC50 in the assay with SK-MEL-28 came to 1290 nM; in the assay on Malme-3M, 1.54 µM; in the assay on A-375, 95 nM; in the assay on SK-MEL-5, 764 nM; in the assay with NIH3T3, 0.98 µM.

Take `Nc1nccc2c1ccn2-c1ccc(NC(=O)Nc2cccc(C(F)(F)F)c2)cc1`: the IC50 in the assay on A-375 was found to be 5400 nM.

With `Nc1nccc2c1ccn2-c1ccc(NC(=O)Nc2ccc(Cl)c(C(F)(F)F)c2)cc1`, the IC50 in the assay on A-375 amounted to 8000 nM.

On to `O=C(Nc1ccc(-n2ccc3c(NC(=O)c4ccccc4)nccc32)cc1)c1cccc(C(F)(F)F)c1`, for which the IC50 with A-375 came out at 100 nM; in the assay with NIH3T3 it was 0.05 µM.

Turning to `O=C(Nc1ccc(-n2ccc3c(NC(=O)c4ccccc4)nccc32)cc1)c1ccc(Cl)c(C(F)(F)F)c1`, the IC50 in the assay on A-375 came out at 16.4 nM; with NIH3T3, 5.65 µM.

Turning to `Cc1cn(-c2cc(C(=O)Nc3ccc(-n4ccc5c(NC(=O)c6ccccc6)nccc54)cc3)cc(C(F)(F)F)c2)cn1`, the IC50 turned out to be 800 nM in the assay with A-375 and 5.57 µM in the assay on NIH3T3.

For `O=C(Nc1ccc(-n2ccc3c(NC(=O)c4ccccc4)nccc32)cc1)c1ccc(N2CCOCC2)c(C(F)(F)F)c1`, the IC50 in the assay with LOX IMVI was 45.6 nM; with SK-MEL-2 it was 637 nM; in the assay with UACC-257, 1980 nM; in the assay on MDA-MB-435, 119 nM; in the assay with M14, 763 nM; in the assay with UACC-62 it was 485 nM. The IC50 in the assay on SK-MEL-28 came out at 292 nM; in the assay with Malme-3M, 11.5 µM; with A-375 it was 7 nM; in the assay with SK-MEL-5, 138 nM; with NIH3T3, 1.74 µM.

As for `O=C(Nc1ccc(-n2ccc3c(NC(=O)c4ccccc4)nccc32)cc1)c1cc(N2CCOCC2)cc(C(F)(F)F)c1`, the IC50 in the assay with A-375 is 300 nM; with NIH3T3 it was 0.27 µM.

As to `Cc1cc(NC(=O)c2cccc(C(F)(F)F)c2)ccc1-n1ccc2c(NC(=O)c3ccccc3)nccc21`, the IC50 with A-375 was over 10000 nM.

For the compound `Cc1cc(NC(=O)c2ccc(Cl)c(C(F)(F)F)c2)ccc1-n1ccc2c(NC(=O)c3ccccc3)nccc21`, the IC50 in the assay on A-375 came out at 2700 nM.

For the compound `O=C(Nc1nccc2c1ccn2-c1ccc(NC(=O)c2ccc(-c3cc(C(F)(F)F)ccc3Cl)o2)cc1)c1ccccc1`, the IC50 turned out to be 1000 nM with A-375 and 15.9 µM with NIH3T3.

As to `Nc1nccc2c1ccn2-c1ccc(NC(=O)c2ccc(Cl)c(C(F)(F)F)c2)cc1`, in the assay with A-375, the IC50 was 3800 nM.

On to `Nc1nccc2c1ccn2-c1ccc(NC(=O)c2ccc(N3CCOCC3)c(C(F)(F)F)c2)cc1`, for which the half-inhibitory concentration (IC50) with A-375 turned out to be 6200 nM.

With `CNC(=O)c1cc(Oc2ccc(NC(=O)Nc3ccc(Cl)c(C(F)(F)F)c3)cc2)ccn1` [SORAFENIB], the IC50 in the assay on A-375 stood at 5600 nM; in the assay with NIH3T3, 24.8 µM.

As usually defined, the IC50 is the concentration at which inhibition is half-maximal.
